Hits are enriched below; roughly 3.5% of the tested compounds scored in any of these assays.
MrgX1 allo act – positive allosteric modulators of MrgX1, primary screen, HEK293 cells, Fluo-4 calcium flux; Mas-related G-protein coupled receptor member X1 (Homo sapiens), Q96LB2; FDSS; active compounds read high; B-score at 10 µM; 0.63% of 310,000 active; AID 588675, 2011;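 active = plate-corrected calcium response at least 3 library SD above typical, normal starting fluorescence, not activating the receptor alone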;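 also: compound read alongside a low EC10 to EC30 dose of BAM8-22 agonist; peak minus trough fluorescence over baseline measured at the second addition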
Target sequence (Q96LB2 whole entry, looked up): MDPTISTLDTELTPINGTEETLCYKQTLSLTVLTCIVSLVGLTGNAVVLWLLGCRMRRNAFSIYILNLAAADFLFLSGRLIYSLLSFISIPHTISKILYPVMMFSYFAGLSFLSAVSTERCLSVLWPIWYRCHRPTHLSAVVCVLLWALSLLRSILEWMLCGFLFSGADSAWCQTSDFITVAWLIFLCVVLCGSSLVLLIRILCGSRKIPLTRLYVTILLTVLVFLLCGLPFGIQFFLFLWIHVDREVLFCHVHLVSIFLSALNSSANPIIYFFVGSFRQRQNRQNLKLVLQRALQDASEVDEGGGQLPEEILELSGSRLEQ
RGS4 pot – RGS4 potentiators or activators, primary screen, cell-based, HEK293 M3R inducible RGS4, calcium flux; carbachol calcium flux Fluo4; active compounds read low; 0.92% of 310,000 active; B-score at 10 µM;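 active = B-score of the integrated calcium signal more than 4 SD below the library mean, with starting fluorescence not abnormally high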;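 also: negative B-score means reduced calcium response which marks RGS4 activation or potentiation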
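Detection: kinetic calcium fluorescence imaging with Fluo4-AM dye, 2 µM / Material: HEK293 cells with stable M3R and inducible RGS4 / Schedule: recording 10 s baseline at 1 Hz, 100 s post-agonist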
RGS4 block – RGS4 inhibitors, primary screen, cell-based, HEK293 M3R inducible RGS4, calcium flux; 0.45% of 310,000 active; AID 463165, 2010; Regulator of G-protein signaling 4 (Homo sapiens), P49798; Fluo-4 calcium flux; active compounds read high; triggered by carbachol at its EC20; B-score at 10 µM;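 active = B-score, a plate-corrected calcium signal, over three deviations above library mean, with baseline fluorescence within five deviations of library mean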;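 also: RGS4 expression induced by doxycycline in cells with stable M3 receptor; B-score is computed from the integrated fluorescence ratio over baseline after carbachol; higher B-score means a larger calcium signal and so more RGS4 inhibition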
Target sequence (P49798 whole entry, looked up): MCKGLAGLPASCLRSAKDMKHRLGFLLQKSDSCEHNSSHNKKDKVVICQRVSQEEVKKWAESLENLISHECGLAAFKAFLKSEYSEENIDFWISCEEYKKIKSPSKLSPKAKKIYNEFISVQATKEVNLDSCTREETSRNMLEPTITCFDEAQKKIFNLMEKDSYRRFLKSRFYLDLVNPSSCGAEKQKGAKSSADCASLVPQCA
MrgX1 antag – antagonists of human MrgX1 receptor, primary screen, HEK293 cells, Fluo-4 calcium flux. Mas-related G-protein coupled receptor member X1 (Homo sapiens), Q96LB2. BAM8-22 antagonism; active compounds read low. B-score at 10 µM. 1.3% of 310,000 active. AID 588676, 2011;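 active = calcium-response B-score plate-corrected more than 3 library SD below zero, starting fluorescence within 5 deviations, no agonist response on first addition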;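 also: peak minus trough fluorescence over baseline after final BAM8-22 challenge near maximal dose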
MrgX1 ag – agonists of human MrgX1 receptor, primary screen, HEK293 cells, Fluo-4 calcium flux. Mas-related G-protein coupled receptor member X1 (Homo sapiens), Q96LB2. Fluo-4 calcium fluorescence, agonist mode; active compounds read high. B-score at 10 µM. 0.44% of 310,000 active. AID 588627, 2011;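 active = calcium response B-score plate-corrected fluorescence ratio at least 3 library SD, with starting fluorescence B-score inside 5 SD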
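Test system: Stable human MrgX1 HEK293 cell line | Schedule: Overnight plating before 1 h dye loading | Read-out basis: Baseline-normalised fluorescence change ratio, B-scored | Detection: Kinetic calcium dye fluorescence, Fluo-4 NW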
RGS4 act valid – reduced carbachol calcium response, RGS4-induced M3R cells, confirmation, RGS4 activator project, cell-based, HEK293 M3R/RGS4 inducible, calcium flux, duplicate; shares compounds with RGS4 pot; carbachol calcium flux Fluo4; inhibition, % at 10 µM; 89% of 1,100 active; AID 602282, 2012;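 active = inhibition above 3 SD of the buffer control wells, cut at about 41% in these data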;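 also: signal is the integrated peak-minus-minimum Fluo4 fluorescence over baseline ratio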
M3R Ca counter – RGS4 activator counter-screen hit in non-induced cells; shares compounds with RGS4 pot; HEK293 M3R non-induced RGS4, Fluo4 calcium flux; after carbachol challenge at its EC90; inhibition, % at 10 µM; 82% of 1,100 active; AID 602283;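 active = inhibition exceeding 3 SD of buffer-only control wells, cut at about 26% in these data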;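 also: percent drop in integrated peak-minus-baseline over baseline Fluo4 ratio after carbachol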
Of the large screens only hits and unclear results are named; the others gave an inactive call (follow-up assays come after a bar, where shown); ! = not confirmed by another sample.

OCCC1CN(Cc2cnc(N3CCCC3)s2)CCN1C1CCCC1 (configuration not stated)	RGS4 pot -7.86 | RGS4 act valid 70.5 | M3R Ca counter 26.8
Cc1c(O)ccc(C(=O)CN2CCN(c3ccc(F)cc3)CC2)c1O	none
COc1ccc(C(CNC(=O)c2ccc(Cl)c(NC(=O)c3cccs3)c2)N2CCCC2)cc1 (configuration not stated)	RGS4 pot -12.5 | RGS4 act valid 89.0 | M3R Ca counter 52.3
COC(=O)C(O)(CC(=O)Nc1ccc(Cl)cc1Cl)C(F)(F)F (configuration not stated)	RGS4 pot -9.21 | RGS4 act valid inactive | M3R Ca counter inactive
O=S(=O)(Nc1nc2ccccc2[nH]1)c1ccc(Cl)cc1	RGS4 pot -9.4 | RGS4 act valid 92 | M3R Ca counter 90
COC(=O)c1ccc(C(=O)OC)c(NC(=O)COC(=O)CC2CC3CCC2C3)c1 (configuration not stated)	RGS4 pot -9.7 | RGS4 act valid 90.0 | M3R Ca counter 32.8
COc1ccccc1OCC(=O)Nc1cc(Cl)ccc1Oc1ccccc1	RGS4 pot -9.1 | RGS4 act valid inactive | M3R Ca counter inactive
Cc1[nH]c(C)c(C(=O)/C=C/c2ccc([N+](=O)[O-])cc2)c1C	none
COc1ccccc1CN1CCC(CNS(=O)(=O)c2cc(-c3onc(C)c3C)ccc2OC)CC1	RGS4 pot -8 | RGS4 act valid 90 | M3R Ca counter 65
O=C1C(NS(=O)(=O)c2cccs2)=C(N2CCN(Cc3ccccc3)CC2)C(=O)c2ccccc21	RGS4 pot -8.1 | RGS4 act valid 63.0 | M3R Ca counter inactive
CC(=O)Nc1cccc(NC(=O)c2cc(-c3cccnc3)nc3ccc(Cl)cc23)c1	RGS4 pot -8.63 | RGS4 act valid 46.0 | M3R Ca counter inactive
Cc1c(C(=O)N(C)C2CCCCC2)sc2ncnc(N3CCN(c4ccccc4)CC3)c12	RGS4 pot -9.65 | RGS4 act valid inactive | M3R Ca counter 28.3
O=C(NCc1ccco1)C1CCCN(S(=O)(=O)c2ccc(Br)cc2)C1 (configuration not stated)	none
CCCS(=O)(=O)c1nc(S(=O)(=O)c2ccc(C)cc2)c(NCCCN2CCCC2=O)s1	none
CCOC1Cc2ccccc2N(C(N)=O)c2ccccc21 (configuration not stated)	none
Cc1cc(C)cc(-n2cccc2/C=C2/C(=N)N3C(=NC2=O)SN=C3S(C)(=O)=O)c1	none
CC(C)(C#CCN1CCCCC1)OCCOC(c1ccccc1)c1ccccc1	RGS4 pot -12 | RGS4 act valid 93 | M3R Ca counter 92
Cc1cccc(N=C2NC(=O)/C(=C/c3cccnc3)S2)c1C	none
O=C(NCc1ccccc1OC(F)(F)F)C1CCC(=O)N(CCc2ccccn2)C1 (configuration not stated)	none
CCc1ccc(C(C(=O)NC2CCCCC2)N(C(=O)c2csnn2)C2CC2)cc1 (configuration not stated)	none
CCOC(=O)c1c(NC(=O)c2cccc(N3C(=O)CCC3=O)c2)sc2c1CCN(CC)C2	RGS4 pot -9.8 | RGS4 act valid 90.5 | M3R Ca counter 44.3
Cc1ccc(CN2CCC(c3cc(-c4cccs4)n[nH]3)CC2)cc1	RGS4 pot -16.6 | RGS4 act valid 91.0 | M3R Ca counter 68.3
COc1ccc(NC(=O)CN(C)C(=O)c2cccc(S(=O)(=O)Nc3ccccc3Cl)c2)cc1	none
Cc1c(C(=O)N2CCN(c3ccccc3)CC2)sc2ncnc(N3CCN(c4ccccn4)CC3)c12	RGS4 pot -9.69 | RGS4 act valid 80.5 | M3R Ca counter 48.3
O=C(N/C(=C\c1cccc(Br)c1)C(=O)N1CCOCC1)c1ccco1	none
CCN(CC)CC(=O)N1c2ccccc2Sc2ccccc21	RGS4 pot -8.54 | RGS4 act valid 93.0 | M3R Ca counter 81.3
COc1ccccc1C(=O)Nc1nc(-c2ccc3c(c2)OCCO3)cs1	RGS4 pot -8.77 | RGS4 act valid 88.5 | M3R Ca counter 62.3
Cc1c(C(=O)N(C)C2CCCCC2)sc2ncnc(N3CCN(c4ccccc4F)CC3)c12	none
CCOC(=O)c1nnn(-c2nonc2-n2cccc2)c1CN1CCC(C)CC1	RGS4 pot -8 | RGS4 act valid 72 | M3R Ca counter inactive
O=c1c(Cc2ccc(Cl)cc2)c(O)ccn1Cc1cccs1	none
CN1CCN(C(=O)N2c3ccccc3C=Cc3ccccc32)CC1	RGS4 pot -9.7 | RGS4 act valid 94 | M3R Ca counter 69
CN(C)CCC1Sc2ccccc2Oc2ccccc21 (configuration not stated)	RGS4 pot -7.64 | RGS4 act valid 73.5 | M3R Ca counter 83.8
CCSc1nc2sc3c(c2c(=O)n1-c1ccccc1)CCN(C(C)C)C3	RGS4 pot -7.88 | RGS4 act valid 64.5 | M3R Ca counter inactive
CC(C)CN1C(=S)SC(C)(C)C1n1oc(=O)n(-c2ccccc2)c1=O (configuration not stated)	none
N/C(=N\OC(=O)c1ccc(Cl)c(Cl)c1)c1cccnc1	none
O=C(OCC(=O)N1CCc2ccccc21)c1c2c(nc3ccccc13)CCCC2	RGS4 pot -9.1 | RGS4 act valid 80 | M3R Ca counter 84
COc1cccc(/C=C2/C(=O)NN(c3ccc(Br)cc3)C2=O)c1O	none
COC(=O)c1c(C(=O)OC)c(-c2ccc(Br)cc2)n2c1CS(=O)C2 (configuration not stated)	none
CCc1nc(SCC(=O)N2CCCc3ccccc32)c2oc3ccccc3c2n1	RGS4 pot -9.45 | RGS4 act valid 89.5 | M3R Ca counter 70.8
CCc1ccc(NS(=O)(=O)c2cccc3nonc23)cc1	none
Cc1ccc(Cl)cc1NC(=O)COC(=O)CC1CC2CCC1C2 (configuration not stated)	none
COC(=O)c1c(NC(=O)c2ccccc2OC)sc(C(=O)N2CCOCC2)c1C	none
OC(CN1CCN(C(c2ccccc2)c2ccccc2)CC1)c1ccc(Br)cc1 (configuration not stated)	RGS4 pot -13.2 | RGS4 act valid 92.5 | M3R Ca counter 78.8
Cc1ccc(C)c(S(=O)(=O)/N=C2\C=C(NS(=O)(=O)c3ccccc3)C(=O)c3ccccc32)c1	none
Cc1ccc(NC(=O)CN(C)C(=O)COC(=O)CCS(=O)(=O)c2ccc(C)cc2)cc1	none
CN(CC/C=C1/c2ccccc2CSc2ccccc21)CCCO	RGS4 pot -9.46 | RGS4 act valid 91.0 | M3R Ca counter 64.8
